Active and inactive are the calls of the source. No cut-off for these calls is given here.
Key:
[1] = tested on: HepG2; experiment: Cytotoxicity against human HepG2 cells in normoxic condition after 48 hrs by MTT assay; assay type: functional, cell-based
Summary of the method: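 HepG2 cells (passage 2 from frozen stock) in RPMI 1640 with 10% FBS, dosed during log-phase growth with drug or vehicle (0.1% DMSO). Normoxic incubation at 37 °C, 5% CO2 for 48 h, then MTT read-out. Duplicate plates split from the same stock cells.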

[2] = tested on: HepG2; experiment: Cytotoxicity against human HepG2 cells in hypoxic condition after 48 hrs by MTT assay; assay type: functional, cell-based
Summary of the method: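 HepG2 cells (passage 2, RPMI 1640 + 10% FBS) given drug or 0.1% DMSO vehicle in log phase. 22 h normoxia, then 2 h hypoxia (1% O2, 5% CO2, 94% N2, 37 °C) in a glove chamber checked by methylene blue indicator, then 24 h reoxygenation. MTT read at 48 h; parallel normoxic duplicate plate.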

[3] = tested on: HepG2; experiment: Down regulation of hypoxia inducible P21 gene expression in human HepG2 cells at 20 uM by RT-PCR; assay type: functional, cell-based
Summary of the method: (§1)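 Total RNA extracted with TRIzol, then quantitative RT-PCR: 50 °C 2 min, 95 °C 10 min, 40 cycles of 95 °C 15 s / 60 °C 1 min, with melting curves. Ct normalized to GAPDH; treated-minus-control ΔCt converted by 2^ to relative expression.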

[4] = tested on: HepG2; experiment: Cytotoxicity against human HepG2 cells assessed as cell survival under hypoxic condition at 100 uM after 24 hrs by clonogenic assay relative to control; assay type: functional; details: HepG2, 24 h, read-out: Survival
Summary of the method: (§2)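 HepG2 in RPMI 1640 + 10% FBS, 3.5 × 10^3 cells/well, grown 24 h at 37 °C normoxic, then exposed to vehicle (0.1% DMSO) or drug. Hypoxia 1% O2/5% CO2/94% N2 at 37 °C for 5 h in glove chamber, then reoxygenated (5% CO2, 37 °C) for the rest of 10 days. Acetic acid fixation, crystal violet stain. Colonies >50 μm counted in three random 1-mm grids, expressed relative to controls; Mann–Whitney test.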

[5] = tested on: HepG2; experiment: Cytotoxicity against human HepG2 cells assessed as cell survival under normoxic condition at 25 uM after 24 hrs by clonogenic assay relative to control; assay type: functional; details: HepG2, 24 h, read-out: Survival
Summary of the method: (§3)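 HepG2 in RPMI 1640 + 10% FBS, 3.5 × 10^3 cells/well, allowed 24 h growth at 37 °C. Vehicle (0.1% DMSO) or drug then applied, with 10 days incubation under normoxia (5% CO2, 37 °C). Fixed in 10% acetic acid, stained with crystal violet. Colonies >50 μm were counted visually in three random 1-mm × 1-mm grids, relative to controls; Mann–Whitney test.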

[6] = tested on: HepG2; experiment: Cytotoxicity against human HepG2 cells assessed as cell survival under normoxic condition at 50 uM after 24 hrs by clonogenic assay relative to control; assay type: functional; details: HepG2, 24 h, read-out: Survival; summary of the method: as §3
[7] = tested on: HepG2; experiment: Cytotoxicity against human HepG2 cells assessed as assessed as cell survival under hypoxic condition at 50 uM after 24 hrs by clonogenic assay; assay type: functional; details: HepG2, 24 h, read-out: Survival; summary of the method: as §2
[8] = tested on: HepG2; experiment: Down regulation of hypoxia inducible VEGF gene expression in human HepG2 cells at 20 uM by RT-PCR; assay type: functional, cell-based; summary of the method: as §1
[9] = tested on: HepG2; experiment: Cytotoxicity against human HepG2 cells assessed as cell survival under hypoxic condition at 400 uM after 24 hrs by clonogenic assay relative to control; assay type: functional, cell-based; details: in the assay text read “normoxic” for “hypoxic”
[10] = tested on: HepG2; experiment: Cytotoxicity against human HepG2 cells assessed as cell survival under hypoxic condition at 25 uM after 24 hrs by clonogenic assay relative to control; assay type: functional; details: HepG2, 24 h, read-out: Survival; summary of the method: as §2
[11] = tested on: HepG2; experiment: Down regulation of hypoxia inducible HIF1alpha gene expression in human HepG2 cells at 20 uM by RT-PCR; assay type: functional, cell-based; summary of the method: as §1
[12] = tested on: HepG2; experiment: Cytotoxicity against human HepG2 cells assessed as cell survival under normoxic condition assessed as cell survival at 100 uM after 24 hrs by clonogenic assay relative to control; assay type: functional; details: HepG2, 24 h, read-out: Survival; summary of the method: as §3
[13] = tested on: HepG2; experiment: Cytotoxicity against human HepG2 cells assessed as cell survival under normoxic condition at 10 uM […] by clonogenic assay relative to control; assay type: functional; details: read-out: Survival; summary of the method: as §3
[14] = tested on: HepG2; experiment: Cytotoxicity against human HepG2 cells assessed as cell survival under hypoxic condition at 10 uM after 24 hrs by clonogenic assay; assay type: functional; details: HepG2, 24 h, read-out: Survival; summary of the method: as §2
[15] = Homo sapiens, HepG2, 48 h, read-out: IC50

Structure (SMILES): Clc1ccc2c(c1)N=C(c1ccccc1)CO2
- IC50 [1, 15]: 78 µM
- IC50 [2, 15]: 30 µM

Structure (SMILES): Cc1ccc(C2=Nc3ccc(Cl)cc3OC2)cc1
- IC50 ([1]; hepg2): Not Active
- IC50 [2, 15]: 10 µM

Structure (SMILES): Cc1ccc(C2=Nc3cc(F)ccc3OC2)cc1
- IC50 ([1]; hepg2): Not Active
- IC50 [2, 15]: 100 µM

Structure (SMILES): Cc1ccc2c(c1)N=C(c1ccc(Cl)cc1)CO2
- Activity [3]: Active
- viability at 100 µM [4]: -90%
- viability at 25 µM [5]: 5%
- viability at 50 µM [6]: 3%
- viability at 50 µM [7]: -65%
- IC50 [2, 15]: 87 µM
- Activity [8]: Active
- Activity [9]: Not toxic
- viability at 25 µM [10]: -31%
- Activity [11]: Active
- viability at 100 µM [12]: 10%

Structure (SMILES): Cc1ccc2c(c1)N=C(c1ccc(F)cc1)CO2
- IC50 ([1]; hepg2): Not Active
- IC50 ([2]; hepg2): Not Active

Structure (SMILES): Clc1ccc(C2=Nc3ccc(Cl)cc3OC2)cc1
- IC50 [1, 15]: 88 µM
- IC50 [2, 15]: 28 µM

Structure (SMILES): O=[N+]([O-])c1ccc2c(c1)N=C(c1ccc(Cl)cc1)CO2
- IC50 [1, 15]: 78 µM
- viability at 50 µM [6]: -11%
- viability at 50 µM [7]: -83%
- IC50 [2, 15]: 20 µM
- viability at 10 µM [13]: 10%
- viability at 10 µM [14]: -28%

Structure (SMILES): c1ccc(C2=Nc3ccccc3OC2)cc1
- IC50 [1, 15]: 87 µM
- IC50 [2, 15]: 10 µM
- viability at 10 µM [14]: -71%
